# Laboratory results published in ChEMBL document CHEMBL1138042, “2-[(4-phenylpiperazin-1-yl)methyl]imidazo(di)azines as selective D4-ligands. Induction of penile erection by 2-[4-(2-methoxyphenyl)piperazin-1-ylmethyl]imidazo[1,2-a]pyridine (PIP3EA), a potent and selective D4 partial agonist” (J Med Chem, 2006).
# Tests used:
# [1] = biological target: T1, D(4) dopamine receptor (Homo sapiens, UniProt P21917); assay: Displacement of [3H]spiperone from human dopamine receptor D4.4 in CHO cell membrane; format: cell membranes
# T1 sequence (P21917 whole entry): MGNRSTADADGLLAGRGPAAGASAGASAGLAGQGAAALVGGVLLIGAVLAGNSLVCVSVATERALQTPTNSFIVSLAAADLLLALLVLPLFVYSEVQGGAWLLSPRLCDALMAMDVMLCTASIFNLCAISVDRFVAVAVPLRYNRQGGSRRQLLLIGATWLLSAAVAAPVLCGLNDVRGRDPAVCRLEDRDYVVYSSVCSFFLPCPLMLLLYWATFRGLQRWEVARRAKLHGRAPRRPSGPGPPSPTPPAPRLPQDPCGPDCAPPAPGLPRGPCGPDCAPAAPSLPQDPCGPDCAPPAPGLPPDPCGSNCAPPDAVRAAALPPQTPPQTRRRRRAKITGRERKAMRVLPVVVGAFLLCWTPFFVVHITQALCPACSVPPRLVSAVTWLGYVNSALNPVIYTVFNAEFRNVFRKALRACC
# [2] = biological target: D(3) dopamine receptor (Homo sapiens, UniProt P35462); assay: Displacement of [3H]spiperone from human dopamine receptor D3 in CHO cell membrane; format: cell membranes
# [3] = biological target: 5-hydroxytryptamine receptor 2A (Sus scrofa, UniProt P50129); assay: Displacement of [3H]ketanserin from 5HT2 receptor in porcine cortical membrane; format: cell membranes
# [4] = biological target: D(1A) dopamine receptor (Sus scrofa, UniProt P50130); assay: Displacement of [3H][…] from dopamine receptor D1 in porcine striatal membrane; format: cell membranes, Striatum
# [5] = biological target: T2, D(2) dopamine receptor (Homo sapiens, UniProt P14416); assay: Displacement of [3H]spiperone from human dopamine receptor D2(long) in CHO cell membrane; format: cell membranes
# [6] = biological target: T2, D(2) dopamine receptor; assay: Displacement of [3H]spiperone from human dopamine receptor D2(short) in CHO cell membrane; format: cell membranes
# [7] = biological target: T3, D(4) dopamine receptor (Homo sapiens) (UniProt P21917); assay: Intrinsic activity at human D4.2 receptor assessed as [3H]thymidine incorporation in CHO 10001 cells relative to quinpirole by mitogenesis assay; format: functional, cell-based
# T3 sequence (whole entry): T1 sequence (P21917 whole entry)
# Summary of the method: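 CHO10001 cells expressing human D4.2 were seeded at 5000 cells/well, grown 72 h in serum medium, then switched to serum-free medium. Compound was applied for 20 h at 8 concentrations (0.01-10 000 nM) in hexaduplicate. [³H]thymidine (0.02 µCi/well) was added for 2 h and incorporation counted.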
# [8] = biological target: T1, D(4) dopamine receptor; assay: Activity at human D4.2 receptor assessed as [3H]thymidine incorporation in CHO 10001 cells by mitogenesis assay; format: functional, cell-based
# [9] = biological target: T1, D(4) dopamine receptor; assay: Activity at human D4.4 receptor expressed in CHOK1 cells assessed as stimulation of [35S]GTP-gammaS binding; format: functional, cell-based, CHO-K1
# [10] = biological target: T3, D(4) dopamine receptor (Homo sapiens); assay: Intrinsic activity at human D4.4 receptor expressed in CHOK1 cells assessed as stimulation of [35S]GTP-gammaS binding relative to quinpirole; format: functional, cell-based; details: CHO-K1
# Summary of the method: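 Membranes from CHO cells stably expressing human D4.4 (Bmax 2.25 pmol/mg protein) in HEPES buffer pH 7.4 with 1 µM GDP at 37 °C. Test agent given at eight concentrations (0.01–10 000 nM) in hexaduplicate for 30 min, then 0.1 nM [35S]GTPγS for a further 30 min. Bound label filtered and counted.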
# [11] = system: Rattus norvegicus; assay: Penile erection in Sprague-Dawley rat at 0.5 ug/kg, icv; format: functional; details: in the assay text read “0.5 ug/rat” for “0.5 ug/kg”
# Summary of the method: (§1)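 Male Sprague-Dawley rats (225-250 g) were dosed s.c. (0.2 mL/rat) or i.c.v. (10 µL/rat, via a stereotaxic guide cannula implanted under chloral hydrate 3 days earlier). Vehicle was ethanol diluted in water to 0.3%. Rats were acclimated 30 min in individual cages, then observed 60 min after injection. Erections were scored as penis emerging from the sheath. Means ± SEM, 6 rats/group; cannula placement was checked histologically.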
# [12] = system: Rattus norvegicus; assay: Penile erection in Sprague-Dawley rat at 20 ug/kg, sc; format: functional; summary of the method: as §1
# [13] = system: Rattus norvegicus; assay: Penile erection in Sprague-Dawley rat at 1 ug, icv; format: functional; summary of the method: as §1
# [14] = system: Rattus norvegicus; assay: Penile erection in Sprague-Dawley rat at 5 ug/kg, sc; format: functional; summary of the method: as §1
# [15] = Selectivity for human dopamine D4.4 receptor over adrenergic alpha-1 receptor
# [16] = biological target: T4, Dopamine receptors; D2 & D4 (Homo sapiens) (UniProt P14416+P21917); assay: Selectivity for human dopamine D4.4 receptor over dopamine D2(short) receptor; format: protein assay
# [17] = biological target: T4, Dopamine receptors; D2 & D4 (Homo sapiens); assay: Selectivity for human dopamine D4.4 receptor over dopamine D2(long) receptor; format: protein assay
# [18] = Selectivity for human dopamine D4.4 receptor over porcine dopamine D1 receptor
# [19] = biological target: Adrenergic receptor alpha-1 (Sus scrofa); assay: Displacement of [3H]prazosin from porcine Adrenergic alpha-1 receptor in porcine brain
# [20] = biological target: Dopamine receptors; D3 & D4 (Homo sapiens) (UniProt P35462+P21917); assay: Selectivity for human dopamine D4.4 receptor over dopamine D3 receptor; format: protein assay
# Chain of Dopamine receptors; D3 & D4 (Homo sapiens) (P35462 whole entry, looked up, one chain of several): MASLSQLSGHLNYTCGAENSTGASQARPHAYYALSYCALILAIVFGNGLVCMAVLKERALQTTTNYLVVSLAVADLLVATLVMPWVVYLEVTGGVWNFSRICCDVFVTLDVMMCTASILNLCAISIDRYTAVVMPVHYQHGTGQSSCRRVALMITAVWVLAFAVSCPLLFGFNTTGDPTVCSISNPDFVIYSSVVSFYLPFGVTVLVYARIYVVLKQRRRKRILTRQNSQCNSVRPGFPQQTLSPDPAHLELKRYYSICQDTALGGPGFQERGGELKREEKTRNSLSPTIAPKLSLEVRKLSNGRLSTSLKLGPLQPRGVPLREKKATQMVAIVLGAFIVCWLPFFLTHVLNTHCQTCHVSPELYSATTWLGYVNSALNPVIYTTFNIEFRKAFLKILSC
# Chain of D(1A) dopamine receptor (P50130 whole entry): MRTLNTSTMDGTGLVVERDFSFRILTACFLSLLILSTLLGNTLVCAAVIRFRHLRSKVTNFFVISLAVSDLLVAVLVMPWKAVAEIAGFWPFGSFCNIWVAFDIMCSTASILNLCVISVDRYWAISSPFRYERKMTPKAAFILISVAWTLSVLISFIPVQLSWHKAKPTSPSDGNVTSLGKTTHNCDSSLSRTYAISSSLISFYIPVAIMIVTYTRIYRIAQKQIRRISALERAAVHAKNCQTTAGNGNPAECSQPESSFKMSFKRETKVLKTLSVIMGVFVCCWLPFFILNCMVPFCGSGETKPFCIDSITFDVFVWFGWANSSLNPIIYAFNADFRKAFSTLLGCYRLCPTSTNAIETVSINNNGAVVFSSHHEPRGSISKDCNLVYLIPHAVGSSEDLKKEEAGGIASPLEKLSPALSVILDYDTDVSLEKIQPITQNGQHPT
# T4 sequence (P14416 whole entry, looked up, one chain of several): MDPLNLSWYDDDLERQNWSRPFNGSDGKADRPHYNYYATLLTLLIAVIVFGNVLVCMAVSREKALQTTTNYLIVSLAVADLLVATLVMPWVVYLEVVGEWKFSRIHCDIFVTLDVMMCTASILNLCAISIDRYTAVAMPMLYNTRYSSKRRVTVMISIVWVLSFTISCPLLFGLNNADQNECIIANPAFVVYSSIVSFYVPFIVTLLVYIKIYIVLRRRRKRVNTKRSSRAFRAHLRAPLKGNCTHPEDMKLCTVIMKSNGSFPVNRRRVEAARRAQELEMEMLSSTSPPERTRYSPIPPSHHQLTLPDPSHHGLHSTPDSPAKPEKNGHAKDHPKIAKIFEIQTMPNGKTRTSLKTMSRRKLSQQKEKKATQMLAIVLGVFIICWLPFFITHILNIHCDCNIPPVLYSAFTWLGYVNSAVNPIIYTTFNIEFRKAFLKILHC
# T2 sequence (P14416 whole entry): as the sequence (P14416 whole entry, looked up, one chain of several) above
# Chain of 5-hydroxytryptamine receptor 2A (P50129 whole entry): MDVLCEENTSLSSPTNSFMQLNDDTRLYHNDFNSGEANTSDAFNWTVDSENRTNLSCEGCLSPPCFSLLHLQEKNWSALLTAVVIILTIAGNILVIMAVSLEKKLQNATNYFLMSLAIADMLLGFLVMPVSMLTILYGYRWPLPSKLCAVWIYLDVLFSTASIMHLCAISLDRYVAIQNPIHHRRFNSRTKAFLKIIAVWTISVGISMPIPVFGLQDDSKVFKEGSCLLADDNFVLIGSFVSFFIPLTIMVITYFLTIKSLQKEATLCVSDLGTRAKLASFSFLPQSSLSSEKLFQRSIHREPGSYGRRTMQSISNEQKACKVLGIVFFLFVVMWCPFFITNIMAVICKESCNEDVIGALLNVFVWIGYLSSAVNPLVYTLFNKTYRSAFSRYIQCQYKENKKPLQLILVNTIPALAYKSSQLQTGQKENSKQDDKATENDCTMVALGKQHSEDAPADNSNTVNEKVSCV
# Chain of D(3) dopamine receptor (P35462 whole entry): as the sequence (P35462 whole entry, looked up, one chain of several) above
Ki [1] [nM],Ki [2] [nM],Ki [4] [nM],Ki [5] [nM],Ki [6] [nM],Activity [7] [%],SMILES,other results
1.4,1700,2300,3200,2700,0,Clc1ccc(N2CCN(Cc3cn4ccccc4n3)CC2)cc1Cl,Ki [3]: 1200 nM
1.3,1500,1500,1100,670,0,Clc1ccc2nc(CN3CCN(c4ccc(Cl)c(Cl)c4)CC3)cn2n1,Ki [3]: 1200 nM
2,7700,5500,12000,8200,0,Clc1ccc(N2CCN(Cc3cn4nc(Cl)ccc4n3)CC2)cc1,Ki [3]: 910 nM
0.25,800,7100,130,140,0,COc1ccccc1N1CCN(Cc2cn3cc(Br)ccc3n2)CC1,
1900,880,13000,8000,7800,,CN1CCN(c2ccc3nc(CN4CCN(c5ccc(Cl)c(Cl)c5)CC4)cn3n2)CC1,
0.53,470,5900,88,97,0,COc1ccccc1N1CCN(Cc2cn3cc(C)cc(I)c3n2)CC1,
7,8800,6700,15000,16000,6,Clc1ccc(N2CCN(Cc3cn4ccccc4n3)CC2)cc1,Ki [3]: 1200 nM; EC50 [8]: 1.8 nM; EC50 [9]: 2.6 nM; Activity [10]: 18%
0.94,1000,27000,590,280,,COc1ccccc1N1CCN(Cc2cn3c(-n4cccn4)cccc3n2)CC1,
120,850,2200,1100,710,,Clc1ccc(N2CCN(Cc3cn4nc(N5CCCCC5)ccc4n3)CC2)cc1Cl,
,,,,,46,COc1ccccc1N1CCN(Cc2cn3ccccc3n2)CC1,Ki [3]: 5900 nM; Activity [11]: 1.12; Activity [12]: 2.42; Activity [13]: 2.32; Activity [14]: 1.02; Activity [10]: 57%
1.6,1400,7700,96,79,0,COc1ccccc1N1CCN(Cc2cn3nc(Cl)ccc3n2)CC1,Ki [3]: 3400 nM
,,,,,,Cc1cccc(C(=O)NCN2CCN(c3ccccc3C#N)CC2)c1,Selectivity ratio [15]: 8
44,3100,8400,21000,19000,,Fc1ccc(N2CCN(Cc3cn4ccccc4n3)CC2)cc1,Selectivity ratio [16]: > 440; Ki [3]: 860 nM; Selectivity ratio [17]: > 440; Selectivity ratio [18]: > 440; Ki [19]: 260 nM; Selectivity ratio [20]: > 440
2.3,2100,6400,210,100,,COc1ccccc1N1CCN(Cc2cn3cc(C)cc(N4CCOCC4)c3n2)CC1,
0.84,390,2900,49,28,,COc1ccccc1N1CCN(Cc2cn3cc(C)cc(-c4ccccc4)c3n2)CC1,
0.99,1000,2500,3500,3700,0,Clc1ccc(N2CCN(Cc3cn4cc(Br)ccc4n3)CC2)cc1Cl,Selectivity ratio [16]: > 440; Selectivity ratio [17]: > 440; Selectivity ratio [18]: > 440; Selectivity ratio [20]: > 440

SMILES,Ki [1] [nM],Ki [2] [nM],Ki [4] [nM],Ki [5] [nM],Ki [6] [nM],Activity [7] [%],other results
Fc1ccc(N2CCN(Cc3cn4cccnc4n3)CC2)cc1,2800,60000,47000,55000,49000,,
N#Cc1ccc2[nH]c(CN3CCN(c4ccccc4)CC3)cc2c1,,,13000,,,,
Fc1ccc(N2CCN(Cc3cn4ccncc4n3)CC2)cc1,500,42000,15000,64000,68000,,
N#Cc1ccc2[nH]c(CN3CCN(c4ccc(F)cc4)CC3)cc2c1,,,8600,,,,
COc1ccccc1N1CCN(Cc2cn3cc(C)cc(-n4cccn4)c3n2)CC1,1.6,2400,8700,530,280,,
COc1ccccc1N1CCN(Cc2cn3cc(C)cc(Br)c3n2)CC1,0.99,670,5600,240,150,,
Fc1ccc(N2CCN(Cc3cn4nc(Cl)ccc4n3)CC2)cc1,4,5600,7000,9900,12000,,
COc1ccccc1N1CCN(Cc2cn3cc(I)ccc3n2)CC1,0.33,600,6400,73,72,10,EC50 [8]: 0.52 nM
COc1ccccc1N1CCN(Cc2cn3cc(C)cc(C#N)c3n2)CC1,1.3,3500,40000,4200,2700,,Selectivity ratio [16]: 2080; Selectivity ratio [17]: 3230
